Square brackets hold non-standard residues; d marks the D form. Peptide text beside a SMILES is read from it. Gly(Nα-4-Cl-benzyl) = O=C(O)CNCc1ccc(Cl)cc1; N(4-F-Bzl)Gly = O=C(O)CNCc1ccc(F)cc1; Gly(N-(CH2)6NH2) = NCCCCCCNCC(=O)O; Gly(N-2-aminoethyl) = NCCNCC(=O)O; N(isopentyl)Gly = CC(C)CCNCC(=O)O; Nspe = C[C@H](NCC(=O)O)c1ccccc1; NhArg = N=C(N)NCCCCNCC(=O)O; Nphe = O=C(O)CNCc1ccccc1; Nlys = NCCCCNCC(=O)O
Columns and labels:
[1] = Selectivity index, ratio of ED50 for human HepG2 cells to MIC for Staphylococcus aureus 3R7089 strain Oxford/ATCC 9144; type: toxicity; conditions: read-out: Selectivity Index
[2] = Selectivity index, ratio of ED50 for human HaCaT cells to MIC for Staphylococcus aureus 3R7089 strain Oxford/ATCC 9144; type: toxicity; conditions: read-out: Selectivity Index
[3] = Selectivity index, ratio of ED50 for human HepG2 cells to MIC for Staphylococcus epidermidis clinical isolate; type: toxicity; conditions: read-out: Selectivity Index
[4] = Selectivity index, ratio of ED50 for human HaCaT cells to MIC for Staphylococcus epidermidis clinical isolate; type: toxicity; conditions: read-out: Selectivity Index
[5] = Cytotoxicity against human HepG2 cells assessed as reduction in cell viability pretreated for 1 hr followed by DMEM addition measured after 24 hrs by alamar blue assay; type: cell-based; conditions: read-out: ED50
In short: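 HepG2 cells are kept in DMEM high glucose with 10% heat-inactivated FBS and 1% P/S at 37 °C, 5% CO2, and seeded at 2x10^4 cells/well one day ahead. They are exposed to compounds (100 to 3 µM, from 5 mM DMSO stocks) in 50 µL for 1 h. Medium is then added and cells incubated 24 h. alamarBlue is read after 2 h (Ex 560/Em 600). Triplicate on ≥2 occasions; ED50 from dose-response; DMSO negative control.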

[6] = Selectivity index, ratio of ED50 for human HaCaT cells to MIC for Escherichia coli K-12 W3110 ATCC 27325; type: toxicity; conditions: read-out: Selectivity Index
[7] = Cytotoxicity against human HaCaT cells assessed as reduction in cell viability pretreated for 1 hr followed by DMEM addition measured after 24 hrs by alamar blue assay; type: cell-based; conditions: read-out: ED50
In short: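 HaCaT keratinocytes are grown in DMEM high glucose with 10% FBS and 1% P/S and seeded at 2x10^4 cells/well 24 h before treatment. Compound dilution series run 2–100 µM (5 mM DMSO stocks) in 50 µL for 1 h, then medium is added for 24 h at 37 °C, 5% CO2. alamarBlue is read after 1 h (Ex 540/Em 620). Triplicate, ≥2 occasions; ED50 from dose-response; amphotericin B positive control.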

[8] = Selectivity index, ratio of ED50 for human HepG2 cells to MIC for Escherichia coli K-12 W3110 ATCC 27325; type: toxicity; conditions: read-out: Selectivity Index
[9] = Selectivity index, ratio of ED50 for human HaCaT cells to MIC for Pseudomonas aeruginosa PAO1 ATCC 15692; type: toxicity; conditions: read-out: Selectivity Index
[10] = Selectivity index, ratio of ED50 for human HepG2 cells to MIC for Pseudomonas aeruginosa PAO1 ATCC 15692; type: toxicity; conditions: read-out: Selectivity Index
[11] = test system: Pseudomonas aeruginosa; test: Antibacterial activity against Pseudomonas aeruginosa PAO1 ATCC 15692 incubated for 16 hrs under shaking condition; type: functional; conditions: PAO1 ATCC 15692, 16 h
In short: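 Broth microdilution (Andrews method) in Iso-sensitest broth. Overnight cultures are adjusted to A650 0.07 (0.5 McFarland) and diluted ten-fold. Compounds come from 5 mM DMSO stocks, 2-fold serially diluted, final 2–100 μM in a 1:1 inoculum:compound mix. Incubation is 37 °C for 16 h with shaking. MIC is the lowest concentration giving complete growth inhibition, read by absorbance; triplicate.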

MIC [11] [µM] | SMILES | selectivity ratio [1] | selectivity ratio [2] | selectivity ratio [3] | selectivity ratio [4] | CC50 at 24 h [5] [µM] | selectivity ratio [6] | CC50 at 24 h [7] [µM] | selectivity ratio [8] | selectivity ratio [9] | selectivity ratio [10]
– | C[C@@H](c1ccccc1)N(CC(N)=O)C(=O)CN(Cc1ccc(F)cc1)C(=O)CN(CCCCN)C(=O)CN(C(=O)CN(Cc1ccc(F)cc1)C(=O)CN(CCCCN)C(=O)CN(C(=O)CN(Cc1ccc(F)cc1)C(=O)CN(CCCCN)C(=O)CN(C(=O)CN(Cc1ccc(F)cc1)C(=O)CNCCCCN)[C@@H](C)c1ccccc1)[C@@H](C)c1ccccc1)[C@@H](C)c1ccccc1 | 13 | 10 | 13 | 10 | – | – | – | – | – | –
– | NCCNCC(=O)N(CC(=O)N(CC(=O)N(CCN)CC(=O)N(CC(=O)N(CC(=O)N(CCN)CC(=O)N(CC(=O)N(CC(=O)N(CCN)CC(=O)N(CC(=O)N(CC(N)=O)Cc1ccccc1)Cc1ccccc1)Cc1ccccc1)Cc1ccccc1)Cc1ccccc1)Cc1ccccc1)Cc1ccccc1)Cc1ccccc1 (H-[Gly(N-2-aminoethyl)][Nphe][Nphe][Gly(N-2-aminoethyl)][Nphe][Nphe][Gly(N-2-aminoethyl)][Nphe][Nphe][Gly(N-2-aminoethyl)][Nphe][Nphe]-NH2) | – | – | 17 | 17 | > 100 | 8 | > 100 | 8 | – | –
– | C[C@@H](c1ccccc1)N(CC(N)=O)C(=O)CN(C(=O)CN(CCCCCCN)C(=O)CN(C(=O)CN(C(=O)CN(CCCCCCN)C(=O)CN(C(=O)CN(C(=O)CN(CCCCCCN)C(=O)CN(C(=O)CN(C(=O)CNCCCCCCN)[C@@H](C)c1ccccc1)[C@@H](C)c1ccccc1)[C@@H](C)c1ccccc1)[C@@H](C)c1ccccc1)[C@@H](C)c1ccccc1)[C@@H](C)c1ccccc1)[C@@H](C)c1ccccc1 (H-[Gly(N-(CH2)6NH2)][Nspe][Nspe][Gly(N-(CH2)6NH2)][Nspe][Nspe][Gly(N-(CH2)6NH2)][Nspe][Nspe][Gly(N-(CH2)6NH2)][Nspe][Nspe]-NH2) | 21 | 12 | 21 | 12 | – | – | – | – | 0 | 1
> 100 | CC(C)CCN(CC(=O)N(CC(N)=O)[C@@H](C)c1ccccc1)C(=O)CN(CCCCNC(=N)N)C(=O)CN(C(=O)CN(CCC(C)C)C(=O)CN(CCCCNC(=N)N)C(=O)CN(C(=O)CN(CCC(C)C)C(=O)CNCCCCNC(=N)N)[C@@H](C)c1ccccc1)[C@@H](C)c1ccccc1 (H-[NhArg][N(isopentyl)Gly][Nspe][NhArg][N(isopentyl)Gly][Nspe][NhArg][N(isopentyl)Gly][Nspe]-NH2) | – | – | – | – | – | – | – | – | – | –
– | N=C(N)NCCCCNCC(=O)N(CC(=O)N(CC(=O)N(CCCCNC(=N)N)CC(=O)N(CC(=O)N(CC(=O)N(CCCCNC(=N)N)CC(=O)N(CC(=O)N(CC(=O)N(CCCCNC(=N)N)CC(=O)N(CC(=O)N(CC(N)=O)Cc1ccccc1)Cc1ccccc1)Cc1ccccc1)Cc1ccccc1)Cc1ccccc1)Cc1ccccc1)Cc1ccccc1)Cc1ccccc1 (H-[NhArg][Nphe][Nphe][NhArg][Nphe][Nphe][NhArg][Nphe][Nphe][NhArg][Nphe][Nphe]-NH2) | – | – | – | 50 | – | 17 | > 100 | – | 4 | –
– | C[C@@H](c1ccccc1)N(CC(N)=O)C(=O)CN(C(=O)CN(CCCCN)C(=O)CN(C(=O)CN(C(=O)CN(CCCCN)C(=O)CN(C(=O)CN(C(=O)CN(CCCCNC(=N)N)C(=O)CN(C(=O)CN(C(=O)CNCCCCNC(=N)N)[C@@H](C)c1ccccc1)[C@@H](C)c1ccccc1)[C@@H](C)c1ccccc1)[C@@H](C)c1ccccc1)[C@@H](C)c1ccccc1)[C@@H](C)c1ccccc1)[C@@H](C)c1ccccc1 (H-[NhArg][Nspe][Nspe][NhArg][Nspe][Nspe][Nlys][Nspe][Nspe][Nlys][Nspe][Nspe]-NH2) | – | 1 | – | – | – | 1 | – | – | 1 | –
– | C[C@@H](c1ccccc1)N(CC(N)=O)C(=O)CN(C(=O)CN(CCCCN)C(=O)CN(C(=O)CN(C(=O)CN(CCCCNC(=N)N)C(=O)CN(C(=O)CN(C(=O)CN(CCCCN)C(=O)CN(C(=O)CN(C(=O)CNCCCCNC(=N)N)[C@@H](C)c1ccccc1)[C@@H](C)c1ccccc1)[C@@H](C)c1ccccc1)[C@@H](C)c1ccccc1)[C@@H](C)c1ccccc1)[C@@H](C)c1ccccc1)[C@@H](C)c1ccccc1 (H-[NhArg][Nspe][Nspe][Nlys][Nspe][Nspe][NhArg][Nspe][Nspe][Nlys][Nspe][Nspe]-NH2) | – | 2 | – | – | – | 2 | – | 2 | – | –
– | NCCCCNCC(=O)N(CC(=O)N(CC(=O)N(CCCCN)CC(=O)N(CC(=O)N(CC(=O)N(CCCCN)CC(=O)N(CC(=O)N(CC(N)=O)Cc1ccc(Cl)cc1)Cc1ccc(Cl)cc1)Cc1ccc(Cl)cc1)Cc1ccc(Cl)cc1)Cc1ccc(Cl)cc1)Cc1ccc(Cl)cc1 (H-[Nlys][Gly(Nα-4-Cl-benzyl)][Gly(Nα-4-Cl-benzyl)][Nlys][Gly(Nα-4-Cl-benzyl)][Gly(Nα-4-Cl-benzyl)][Nlys][Gly(Nα-4-Cl-benzyl)][Gly(Nα-4-Cl-benzyl)]-NH2) | 8 | 7 | 12 | 11 | – | – | – | – | 1 | 1
– | NCCCCNCC(=O)N(CC(=O)N(CC(=O)N(CCCCN)CC(=O)N(CC(=O)N(CC(=O)N(CCCCN)CC(=O)N(CC(=O)N(CC(N)=O)Cc1ccc(F)cc1)Cc1ccc(F)cc1)Cc1ccc(F)cc1)Cc1ccc(F)cc1)Cc1ccc(F)cc1)Cc1ccc(F)cc1 (H-[Nlys][N(4-F-Bzl)Gly][N(4-F-Bzl)Gly][Nlys][N(4-F-Bzl)Gly][N(4-F-Bzl)Gly][Nlys][N(4-F-Bzl)Gly][N(4-F-Bzl)Gly]-NH2) | 15 | 33 | 15 | 33 | – | 6 | > 100 | 3 | – | –
– | NCCCCNCC(=O)N(CC(=O)N(CC(=O)N(CCCCN)CC(=O)N(CC(=O)N(CC(=O)N(CCCCN)CC(=O)N(CC(=O)N(CC(=O)N(CCCCN)CC(=O)N(CC(=O)N(CC(N)=O)Cc1ccc(F)cc1)Cc1ccc(F)cc1)Cc1ccc(F)cc1)Cc1ccc(F)cc1)Cc1ccc(F)cc1)Cc1ccc(F)cc1)Cc1ccc(F)cc1)Cc1ccc(F)cc1 (H-[Nlys][N(4-F-Bzl)Gly][N(4-F-Bzl)Gly][Nlys][N(4-F-Bzl)Gly][N(4-F-Bzl)Gly][Nlys][N(4-F-Bzl)Gly][N(4-F-Bzl)Gly][Nlys][N(4-F-Bzl)Gly][N(4-F-Bzl)Gly]-NH2) | 15 | 23 | 30 | 46 | – | 4 | – | 2 | – | –
– | NCCCCNCC(=O)N(CC(=O)N(CC(=O)N(CCCCN)CC(=O)N(CC(=O)N(CC(=O)N(CCCCN)CC(=O)N(CC(=O)N(CC(=O)N(CCCCN)CC(=O)N(CC(=O)N(CC(N)=O)Cc1ccccc1)Cc1ccccc1)Cc1ccccc1)Cc1ccccc1)Cc1ccccc1)Cc1ccccc1)Cc1ccccc1)Cc1ccccc1 (H-[Nlys][Nphe][Nphe][Nlys][Nphe][Nphe][Nlys][Nphe][Nphe][Nlys][Nphe][Nphe]-NH2) | 33 | 12 | 50 | 18 | > 100 | 3 | – | 8 | – | –
– | C[C@@H](c1ccccc1)N(CC(N)=O)C(=O)CN(C(=O)CN(CCCCN)C(=O)CN(C(=O)CN(C(=O)CN(CCCCN)C(=O)CN(C(=O)CN(C(=O)CN(CCCCNC(=N)N)C(=O)CN(C(=O)CN(C(=O)CNCCCCN)[C@@H](C)c1ccccc1)[C@@H](C)c1ccccc1)[C@@H](C)c1ccccc1)[C@@H](C)c1ccccc1)[C@@H](C)c1ccccc1)[C@@H](C)c1ccccc1)[C@@H](C)c1ccccc1 (H-[Nlys][Nspe][Nspe][NhArg][Nspe][Nspe][Nlys][Nspe][Nspe][Nlys][Nspe][Nspe]-NH2) | – | 2 | – | – | – | 2 | – | 2 | 2 | –
– | C[C@@H](c1ccccc1)N(CC(N)=O)C(=O)CN(C(=O)CN(CCCCNC(=N)N)C(=O)CN(C(=O)CN(C(=O)CN(CCCCNC(=N)N)C(=O)CN(C(=O)CN(C(=O)CN(CCCCN)C(=O)CN(C(=O)CN(C(=O)CNCCCCN)[C@@H](C)c1ccccc1)[C@@H](C)c1ccccc1)[C@@H](C)c1ccccc1)[C@@H](C)c1ccccc1)[C@@H](C)c1ccccc1)[C@@H](C)c1ccccc1)[C@@H](C)c1ccccc1 (H-[Nlys][Nspe][Nspe][Nlys][Nspe][Nspe][NhArg][Nspe][Nspe][NhArg][Nspe][Nspe]-NH2) | – | 6 | – | – | – | 6 | > 100 | – | 3 | –

Reference: ChEMBL document CHEMBL4261490, “Exploring the links between peptoid antibacterial activity and toxicity” (Medchemcomm, 2017)
